Published values of several laboratories.
Protocols differ between the studies behind these lines.
Target: STE20-like serine/threonine-protein kinase (SLK, Homo sapiens, UniProt Q9H2G2)

The inhibition of C#Cc1cc(-c2cc(Nc3nc(N[C@@H](C)c4ccc(F)cn4)ncc3Cl)n[nH]2)ccc1C=O is reported as 54.5% (enzyme activity, inhibitor; 0.2 µM).
For C[C@]1(O)CCCN(c2nc(Nc3ccc(S(=O)(=O)N[C@H]4CC[C@H](CN5CCN(c6ccc(C7CCC(=O)NC7=O)cc6F)CC5)CC4)cc3Cl)ncc2C(F)(F)F)C1 (some centres unmarked), the remaining binding was 100% (binding, competition with immobilised ligand; 1 µM).
The remaining binding of C[C@H]1CC[C@H](n2c3cnccc3c3cnc(Nc4ccc5c(n4)CCN(C(=O)CO)C5)nc32)CC1 is reported as 78% (binding, competition with immobilised ligand; 1 µM).
For CCCCC(=O)Nc1ccc(-c2ccc3ncn(CCC)c(=O)c3c2)cn1, the remaining binding was 100% (binding, competition with immobilised ligand; 0.5 µM).
For CC#CC(=O)N1CCC[C@H]1c1nc(-c2ccc(C(=O)Nc3ccccn3)cc2)c2c(N)nccn12, the inhibition was 0% (enzyme activity, inhibitor; 1 µM).
CN1CCN(C(=O)c2ccc(NC(=O)Nc3ccc(N(C)c4ccnc(Nc5ccc(CS(C)(=O)=O)cc5)n4)cc3)cc2)CC1 gave a remaining binding of 8.9% (binding, competition with immobilised ligand; 1 µM).
For CNS(=O)(=O)c1ccc(Nc2ncc(C(F)(F)F)c(N3CCC[C@](C)(O)C3)n2)c(C)c1, the remaining binding was 96% (binding, competition with immobilised ligand; 1 µM).
C=CC(=O)N1CCC([C@@H]2CCNc3c(C(N)=O)c(-c4ccc(Oc5ccccc5)cc4)nn32)CC1 gave an inhibition of 0% (enzyme activity, inhibitor; 1 µM).
